According to ChEMBL document CHEMBL4422701, “Jatrophane Diterpenoids from Euphorbia glomerulans” (J Nat Prod, 2019):

Columns and labels:
MCF7 = test: Cytotoxicity in human MCF7 cells assessed as reduction in cell viability incubated for 48 hrs by MTT assay; format: cell-based; conditions: MCF7, 48 h
Method in brief: (§1)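 Cells grown in RPMI-1640 with 10% heat-inactivated FBS at 37 °C, 5% CO2. Compounds were dissolved in DMSO and given as serial dilutions to cells seeded at 5 × 10^3 per well in log phase, for 48 h. MTT (5 mg/mL) was then added for 4 h, formazan dissolved in DMSO, and absorbance read at 570 nm.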

NCI/ADR-RES = test: Cytotoxicity in doxorubicin-resistant human MCF7/ADR cells assessed as reduction in cell viability incubated for 48 hrs by MTT assay; format: cell-based; method in brief: as §1

Structure (SMILES) | IC50 (MCF7) [µM] | IC50 (NCI/ADR-RES) [µM]
C=C1[C@H](O)[C@H]2[C@@H](OC(=O)c3ccccc3)[C@](C)(OC(C)=O)C[C@]2(O)[C@H](OC(C)=O)[C@@H](C)/C=C/C(C)(C)C(=O)[C@H](OC(C)=O)[C@H]1OC(C)=O | > 100 | > 100
C=C1[C@H](O)[C@H]2[C@@H](OC(=O)c3ccccc3)[C@](C)(O)C[C@]2(O)[C@H](OC(C)=O)[C@@H](C)/C=C/C(C)(C)C(=O)[C@H](OC(C)=O)[C@H]1OC(=O)c1ccccc1 | > 100 | > 100
C=C1[C@H](OC(C)=O)[C@H]2[C@@H](OC(=O)c3ccccc3)[C@](C)(O)C[C@]2(O)C(=O)[C@@H](C)/C=C/C(C)(C)C(=O)[C@H](OC(=O)C(C)C)[C@H]1OC(C)=O | > 100 | > 100
C=C1[C@H](OC(C)=O)CC(=O)C(C)(C)/C=C/[C@H](C)C(=O)[C@@]2(OC(C)=O)C[C@H](C)[C@H](OC(=O)c3ccccc3)[C@@H]2[C@H]1OC(C)=O | 51.1 | 39.3
C=C1[C@H](OC(C)=O)CC(=O)C(C)(C)/C=C/[C@H](C)C(=O)[C@@]2(OC(C)=O)C[C@H](C)[C@H](OC(C)=O)[C@@H]2[C@H]1OC(=O)c1ccccc1 | > 100 | > 100
C=C1[C@H](OC(C)=O)[C@H]2[C@@H](OC(=O)c3ccccc3)[C@](C)(OC(C)=O)C[C@]2(O)C(=O)[C@@H](C)/C=C/C(C)(C)C(=O)[C@H](OC(C)=O)[C@H]1OC(=O)C(C)C | > 100 | > 100
C=C1[C@H](OC(C)=O)[C@H]2[C@@H](OC(=O)c3ccccc3)[C@@H](C)C[C@]2(OC(C)=O)C(=O)[C@@H](C)/C=C/C(C)(C)C(=O)[C@H](O)[C@H]1OC(C)=O | > 100 | > 100
C=C1[C@H](OC(C)=O)[C@H]2[C@@H](OC(=O)c3ccccc3)[C@@H](C)C[C@]2(OC(C)=O)C(=O)[C@@H](C)/C=C/C(C)(C)C(=O)[C@H](OC(C)=O)[C@H]1OC(C)=O | > 100 | > 100
C=C1[C@H](OC(=O)c2ccccc2)[C@H]2[C@@H](OC(C)=O)[C@@H](C)C[C@]2(OC(C)=O)C(=O)[C@@H](C)/C=C/C(C)(C)C(=O)[C@H](O)[C@H]1OC(C)=O | > 100 | > 100
C=C1[C@H](OC(=O)c2ccccc2)[C@H]2[C@@H](OC(C)=O)[C@@H](C)C[C@]2(OC(C)=O)C(=O)[C@@H](C)/C=C/C(C)(C)C(=O)[C@H](OC(=O)c2ccccc2)[C@H]1OC(C)=O | > 100 | > 100
C=C1[C@H](OC(=O)c2ccccc2)[C@@H](OC(C)=O)[C@@H](OC(C)=O)C(C)(C)/C=C/[C@H](C)C(=O)[C@@]2(OC(C)=O)C[C@H](C)[C@H](OC(=O)c3ccccc3)[C@@H]2[C@H]1OC(C)=O | > 100 | > 100
C=C1[C@H](OC(C)=O)[C@H]2[C@@H](OC(=O)c3ccccc3)[C@@H](C)C[C@]2(OC(C)=O)C(=O)[C@@H](C)/C=C/C(C)(C)C(=O)[C@H](O)[C@H]1OC(=O)c1ccccc1 | > 100 | > 100
C=C1[C@H](OC(C)=O)[C@H]2[C@@H](OC(=O)c3ccccc3)[C@](C)(O)C[C@]2(O)C(=O)[C@@H](C)/C=C/C(C)(C)C(=O)[C@H](OC(C)=O)[C@H]1OC(=O)c1ccccc1 | > 100 | > 100
C=C1[C@H](OC(C)=O)[C@H]2[C@@H](OC(=O)c3ccccc3)[C@](C)(OC(C)=O)C[C@]2(O)C(=O)[C@@H](C)/C=C/C(C)(C)C(=O)[C@H](OC(=O)C(C)C)[C@H]1OC(C)=O | 50.2 | > 100
C=C1[C@H](OC(C)=O)[C@H]2[C@@H](OC(=O)c3ccccc3)[C@@H](C)C[C@]2(O)C(=O)[C@@H](C)/C=C/C(C)(C)C(=O)[C@H](O)[C@H]1OC(C)=O | > 100 | > 100
C=C1[C@H](OC(C)=O)[C@H]2[C@@H](OC(=O)c3ccccc3)[C@@H](C)C[C@]2(OC(C)=O)C(=O)[C@@H](C)/C=C/C(C)(C)C(=O)[C@H](OC(C)=O)[C@H]1OC(=O)c1ccccc1 | > 100 | > 100
C=C1[C@H](OC(C)=O)[C@H]2[C@@H](OC(=O)CC(C)=O)[C@@H](C)C[C@]2(O)C(=O)[C@@H](C)/C=C/C(C)(C)C(=O)[C@H](OC(C)=O)[C@H]1OC(=O)c1ccccc1 | > 100 | > 100
COc1cccc2c1C(=O)c1c(O)c3c(c(O)c1C2=O)C[C@@](O)(C(=O)CO)C[C@@H]3O[C@H]1C[C@H](N)[C@H](O)[C@H](C)O1 [DOXORUBICIN] |  | 64.8
